# In the library only some 2.3% were active in any assay of this set; here they are far more common.
# TRPC4 PAM: TRPC4 (mouse) allosteric potentiation; AID 2227; actives 0.42% (n = 310,000); HEK293 TRPC4beta/mu-opioid, DAMGO EC20, Fluo-4 Ca2+ flux; active compounds read high; Q9QUQ5; B-score at 10 µM;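 active = B-score of calcium response area above 5 SD of library B-scores, with initial fluorescence ratio within 5 SD of library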;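 note: B-score of integrated fluorescence ratio over time as area under calcium response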
# TRPC6 act: mouse TRPC6 channel activation | Q61143 | HEK293-TRPC6 membrane potential dye fluorescence; active compounds read high | B-score at 10 µM | actives 0.13% (n = 310,000) | AID 2550;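 active = B-score of the integrated fluorescence ratio above library mean plus 3 SD, and starting fluorescence ratio within library mean plus 5 SD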;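 note: higher score means more depolarization so channel activation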
# TRPC6 inhibitor: mouse TRPC6 channel inhibition | actives 1.1% (n = 310,000) | HEK293-TRPC6, membrane potential dye, ACh-evoked depolarization; active compounds read low | Q61143 | B-score at 10 µM;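 active = B-score under library mean minus 3 SD, initial fluorescence not abnormally high, positive integrated signal ratio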;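 note: B-score derived from integrated fluorescence ratio over the kinetic read; more negative B-score means stronger inhibition of depolarization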
# TRPC4 inh: inhibitors of mouse TRPC4 channel. HEK293 TRPC4beta/mu-opioid, DAMGO-evoked Fluo4 calcium flux; active compounds read low. actives 0.39% (n = 300,000). B-score at 10 µM. Q9QUQ5;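 active = B-score over 3 SD under the library average, no early fluorescence shift, positive overall ratio signal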
#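 Assay system: HEK293 cells with stable TRPC4beta plus mu-opioid receptor expression; Probe or stimulus: DAMGO in two steps, submaximal then maximal; Dosing: single-point compound dosing; Measured by: Fluo4 calcium-dye fluorescence, kinetic read; Read-out basis: B score from integrated Fluo4 fluorescence ratio.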
# TRPC4 act: activators of mouse TRPC4 channel; actives 0.49% (n = 310,000); B-score at 10 µM; Q9QUQ5; HEK293 TRPC4beta/mu-opioid, Fluo4 calcium fluorescence; active compounds read high;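 active = B-score above 5 SD of library B-scores, and initial fluorescence ratio not above library mean plus 5 SD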;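 note: positive B-score marks a calcium rise read as TRPC4 activation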
#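 Material: TRPC4beta and mu-opioid receptor HEK293 stable cells | Incubation: 45 min room-temperature Fluo4 loading, 110 s read | Detection: Kinetic Fluo4 calcium fluorescence | Measure: Integrated baseline-normalised fluorescence ratio, converted to per-well B score | Benchmarks: Low control buffer alone, high control maximal DAMGO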
# HEK293 MPD ctr: checks TRPC6 modulator effects in parental HEK293 cells; shares compounds with TRPC6 inhibitor; membrane potential dye fluorescence; membrane potential signal change, % at 10 µM; actives 51% (n = 2,400);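 active = membrane potential signal moves up or down beyond 5 SD from buffer-only wells, on both duplicate plates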
# HEK293 MPD ctr 2: second counter-screen for TRPC6 modulators: effect in parental HEK293 cells; shares compounds with TRPC6 inhibitor; membrane potential dye fluorescence; after compound, maximal acetylcholine stimulation; inhibition, % at 10 µM; actives 14% (n = 2,400);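 active = membrane potential signal drops by more than 5 SD from the mean control signal, in both duplicate plates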;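 note: plate controls were acetylcholine ECmax control wells for no effect and buffer only wells for full effect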
# TRPC4/MOR mod: mouse TRPC4 off-target activity of TRPC6 modulators. shares compounds with TRPC6 inhibitor. HEK293 TRPC4/mu-opioid, membrane potential fluorescence. percent change from control (negative = decrease, positive = increase), % at 10 µM. actives 69% (n = 2,400). AID 488927;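 active = membrane potential signal moved up or down beyond 5 SD of buffer control wells, in both duplicate plates, actives on both sides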;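 note: plate controls were assay buffer wells for no effect and DAMGO maximal-effect wells for full effect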
# TRPC4 ctr inh 2: mouse TRPC4 off-target activity of TRPC6 modulators, second screen. shares compounds with TRPC6 inhibitor. actives 55% (n = 2,400). AID 488928. inhibition, % at 10 µM. HEK293 TRPC4/mu-opioid, membrane potential dye fluorescence; stimulated with maximal-effect DAMGO;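 active = drop in membrane potential signal beyond 5 SD of the control wells in both duplicate plates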;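 note: TRPC4 counter screen for TRPC6 hits run under conditions tuned for TRPC6 not TRPC4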
# TRPC6 block conf: confirmation of mouse TRPC6 inhibitors; shares compounds with TRPC6 inhibitor; HEK293-TRPC6, membrane potential dye, ACh-evoked depolarization; inhibition, % at 10 µM; actives 43% (n = 3,300); AID 488960;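 active = fluorescence ratio falls more than 5 SD below the full-stimulation control mean, in both duplicate runs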;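 note: integrated fluorescence ratio of peak minus minimum over baseline after agonist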
# TRPC6 act confirm: mouse TRPC6 activator confirmation; HEK293-TRPC6 membrane potential dye fluorescence, FDSS; actives 11% (n = 2,800); activation, % at 10 µM; AID 488961; shares compounds with TRPC6 inhibitor;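 active = ratio signal rise beyond 5 SD above unstimulated control wells' mean, seen in both duplicate runs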;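 note: plate controls were buffer EC0 wells for no effect and acetylcholine ECmax response for full effect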
# An asterisk follows results filed as active; i = inactive; · = no result given; + = active, no number.
SMILES,TRPC4 PAM,TRPC6 act,TRPC6 inhibitor,TRPC4 inh,TRPC4 act,HEK293 MPD ctr,HEK293 MPD ctr 2,TRPC4/MOR mod,TRPC4 ctr inh 2,TRPC6 block conf,TRPC6 act confirm
CC(=O)c1ccccc1NC(=O)c1ccc(N2CCCC2=O)cc1,i,i,i,i,i,·,·,·,·,·,·
Cc1ccc(NC(=O)c2cc(-c3cccs3)nc3ccccc23)nc1,i,i,-6.4*,i,i,i,i,i,39%*,i,i
CC#CC(=O)N1CCCC(Cc2cccc(OC)c2)(C(=O)OCC)C1 (stereo not drawn),i,i,i,i,i,·,·,·,·,·,·
CCOC(=O)c1ccc(-c2c(-c3ccc4c(c3)OCO4)noc2C)cc1F,i,i,i,·,i,·,·,·,·,·,·
O=C(c1cccc(C(F)(F)F)c1)N1CCN(C2CCCCC2)CC1,i,i,-5.6*,i,i,i,i,11%*,i,40%*,·
COC(=O)[C@@H](NC(=O)N1CCN(c2cccc(C(F)(F)F)c2)CC1)C(C)C,i,i,-6.4*,i,i,i,i,i,i,i,i
CCOc1ccc(Cl)cc1/C=N/O,i,13*,-8.7*,-6*,i,104%*,i,21%*,41%*,78%*,115%*
CCN(CC)CCNc1nc2c(c(=O)[nH]c(=O)n2C)n1CC(O)COc1ccc(Cl)cc1Cl (stereo not drawn),i,i,-8.8*,i,i,-308%*,58%*,-56%*,35%*,42%*,i
COc1ccc(NC(=S)NCC(c2ccco2)N2CCCC2)cc1 (stereo not drawn),i,i,i,i,i,·,·,·,·,·,·
CC1Cc2ccccc2N1C(=O)c1ccc(N2CCCCC2)c([N+](=O)[O-])c1 (stereo not drawn),i,i,-5.8*,i,i,i,i,i,i,i,i
O=C(O)c1ccc(N/N=C/C2=C(N3CCOCC3)C(=C\c3ccccc3)/CC2)cc1,i,22*,i,i,51*,856%*,i,191%*,i,i,350%*
Cc1ccc(C)c(CSC2=NCCN2C(=O)c2cccs2)c1,i,i,i,i,i,·,·,·,·,·,·
O=C(NCCNC(=O)c1ccccc1F)c1ccccn1,i,i,i,i,i,·,·,·,·,·,·
Cc1cc(C)n(-c2nc(SCCN(C)C)c3c4c(sc3n2)CCCC4)n1,i,i,-6.1*,i,95*,i,i,i,72%*,46%*,i

# Screening data from PubChem.
